Experimental data gathered from unrelated publications.
Protocols differ between the studies behind these lines.

Structure (SMILES) | test system | conditions | endpoint | result
CNC(=O)Nc1cc(Oc2cncc(C)c2)c([C@H]2C[C@@H](O)C2)cn1 | rat, plasma | – | fraction unbound | 0.32
Fc1ccc(Nc2n[nH]c3cccnc23)cc1Cl | rat, brain homogenate | – | fraction unbound | 0.0045
C=CC(=O)N(C)CCOc1c(N)ncnc1-c1cc(F)cc(NC(=O)c2ccc(C3CC3)cc2F)c1C | human, blood | oral, 100 mg, single dose, healthy volunteers | Tmax | 1.03 h
O=C(Nc1cc(F)c(F)c(F)c1)c1ccc(F)c(S(=O)(=O)NCc2cccc(B(O)O)c2)c1 | male Sprague-Dawley rat, plasma | oral, 20 mg/kg | MRT(0-t) | 0.84 h
CCOC(=O)[C@@]12C[C@@H]1[C@@H](n1ccc3c(NC)nc(C#Cc4ccc(Cl)s4)nc31)[C@H](O)[C@@H]2O | male Sprague-Dawley rat, plasma | oral, 1 mg/kg | MRT | 2.34 h
CC(C)n1cc(C#N)c2cc(-n3cc(C(=O)O)cn3)ccc21 | male human, plasma | oral, 600 mg, single dose, fasted, healthy volunteers | Tmax | 2.5 h
CC(=O)Nc1nnc(N2CCN([C@@H](C)c3ccc4c(c3)OCO4)CC2)s1 | rabbit, plasma | 1 µM | fraction unbound | 0.059
C[C@@H](Nc1cc(F)cc(F)c1)c1cc(C(=O)N(C)C)cc2c(=O)cc(N3CCOCC3)oc12 | human, plasma | oral, 240 mg, patients | Tmax | 2 h
Cn1cc(-c2ccc(S(=O)(=O)[C@@H]3C[C@@H](C(=O)NC4(C#N)CC4)N(C(=O)C4(C(F)(F)F)CC4)C3)c(C(F)(F)F)c2)cn1 | human, plasma | oral, 30 mg, single dose, fasted, healthy volunteers | Tmax | 4.51 h
CCc1cc(C(=O)NC)c2nccc(N3CCc4c(cc(Cn5ccnc5)cc4-c4cn(C)nc4C(F)(F)F)C3=O)c2c1 | male Sprague-Dawley rat, plasma | oral, 50 mg/kg, single dose | MRT(0-inf) | 2.2 h
